# Test results as given in paper PMC4324687 (Pharmacology Research & Perspectives, 2015).
# “And” between values parts separate entries of the source, which are not always exact repeats. Equal entries are not always repeated. Where two headings read alike, the source gives them in different places.
# Key:
# CYP3A4 = settings: human liver microsomes; ref F. Hoffmann-La Roche, data on file; cited from earlier work
# [1] = Metabolic profiling of pooled feces; type: in vivo, human
# [2] = dog plasma after oral administration; ref F. Hoffmann-La Roche, data on file; cited from earlier work
# [3] = ref F. Hoffmann-La Roche, data on file, cited from earlier work
# [4] = Pharmacokinetics of 14C-vemurafenib-related material; type: in vivo, human; settings: for Cmax, mean ± SD [CV%]: single oral 960-mg dose
# [5] = tested on: patients with metastatic melanoma; assay: Safety assessments in patients with metastatic melanoma; type: in vivo, human
# Method in brief: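 Seven patients received a single oral 960-mg dose of 14C-labelled test compound on day 15 after ≥8 h fasting. Monitoring ran through the study and a 28-day follow-up and covered adverse events, routine laboratory values, physical examination, vital signs, electrocardiography, dermatology, and head/neck and chest CT. SCC cases were followed until death, consent withdrawal or loss to follow-up. Severity was graded by NCI CTCAE v4.0 and summarised.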
# [6] = cited from earlier work
# [7] = Metabolic profiling of pooled urine; type: in vivo, human; settings: single pool 0–96 h
# [8] = cited from earlier work; remark: listed apart in the source
# [9] = Metabolic profiling of pooled plasma; type: in vivo, human; settings: for proportion of total chromatographic radioactivity in plasma, overall: over the 48-h interval postdose
# [10] = type: in vivo, human
# [11] = plasma, N=5, listed as 14C-vemurafenib
# [12] = laboratory evaluation, of seven patients
# [13] = within 18 days after dosing, listed as 14C-vemurafenib
structure (smiles),measurement,setting,value
CCCS(=O)(=O)Nc1ccc(F)c(C(=O)c2c[nH]c3ncc(-c4ccc(Cl)cc4)cc23)c1F [vemurafenib],primary enzyme responsible for metabolism and formation of hydroxylated metabolites,CYP3A4,CYP3A4 was the primary enzyme
same,"proportion of radioactivity in feces, mean",[1]; 48–96 h pool,55.5 ± 20.1%
same,% of the total input dose found in pooled feces,[1]; first 48 h,38%
same,"proportion of all recovered radioactivity in feces, mean ± SD",[1]; first 48 h pool,94.2 ± 5.8%
same,% of the total radioactive dose found in pooled feces,[1]; within the first 96 h,~55%
same,component status of unchanged parent drug in plasma,[2],major component
same,component status of unchanged parent drug in plasma,[3]; rat plasma after oral administration,major component
same,route of recovery of vemurafenib-derived radioactivity (parent plus metabolites),[3]; rats,primarily recovered in feces
same,"Blood/plasma AUC ratio, mean ± SD [CV%]",[4]; N=5,0.72 ± 0.050 [6.83]
same,14C-vemurafenib-related material that might be bound to the cellular compartment in whole blood,[4]; assuming 40–50% of whole blood is cells,10–20%
same,"Tmax, median (minimum–maximum)","[4]; blood, N=5",4.1 (4–12) ^1 h
same,"t½ (elimination half-life), mean ± SD [CV%]","[4]; blood, N=5",84.4 ± 24.6 [29.1] h
same,"Cmax, mean ± SD [CV%]","[4]; blood, N=5",5.25 ± 1.71 [32.5] μg eq/mL
same,"Blood/plasma AUC ratio, range","[4]; human, blood and plasma, oral, 960 mg",0.69–0.81
same,"plasma elimination half-life of 14C-vemurafenib-related material, range",[4]; plasma,51 to 86 h
same,"Tmax, median (minimum–maximum)","[4]; plasma, N=5",4.1 (4–12) ^1 h
same,"t½ (elimination half-life) of 14C-vemurafenib-related material, mean ± SD [CV%]","[4]; plasma, N=5",71 h
same,"t½ (elimination half-life) of 14C-vemurafenib-related material, mean ± SD [CV%]",[4]; [11],71.1 ± 15.4 [21.6] h
same,"Cmax, mean ± SD [CV%]",[4]; [11],7.83 ± 2.28 [29.1] μg eq/mL
same,severity of most adverse events,[5]; NCI CTCAE grade 1 or 2,mild or moderate
same,"serious adverse events (all grade 3), number of events","[5]; cuSCC, cuSCC and keratoacanthoma, considered related",Three
same,elevated low-density lipoprotein cholesterol level,[5]; [12],three
same,grade 3 lymphopenia,[5]; [12],four
same,low white blood cell count,[5]; [12],three
same,changes in electrocardiography or vital signs,[5]; seven patients,No clinically significant changes
same,patients with at least one adverse event related to vemurafenib,[5]; seven patients,All patients
same,treatment discontinuation because of an adverse event,[5]; seven patients,No patient discontinued treatment
same,tolerability,"[5]; seven patients, 960 mg twice daily",well-tolerated
same,median elimination half-life (population PK modeling),"[6]; continual multiple-dose vemurafenib, ref Genentech, Inc. [2014]",57 h
same,elimination half-life after a single dose,"[6]; single dose, ref Ribas et al. [2014]",~25 h
same,% of total administered (input radioactive) dose in urine,[7],~1%
same,maximum tolerated dose and recommended dose for further clinical evaluation,"[8]; phase 1 data, ref Flaherty et al. [2010]",960 mg twice daily
same,pharmacokinetics with hand-filled capsules versus tablets,"[8]; phase 1 trial PLX06-02, ref phase 1 trial PLX06-02",No differences
same,"proportion of radioactivity in pooled plasma, mean ± SD",[9]; 4–6 h pool,99.5 ± 1.4%
same,"proportion of radioactivity in pooled plasma, mean ± SD",[9]; 12–24 h pool,95.9 ± 5.5%
same,"proportion of radioactivity in pooled plasma, mean ± SD",[9]; 36–48 h pool,96.0 ± 3.8%
same,"proportion of total chromatographic radioactivity in plasma, overall",[9]; listed as parent compound,95%
same,"proportion of total chromatographic radioactivity in plasma, overall",[9]; listed as parent molecule,> 95%
same,time within which the majority of fecal radioactivity was eliminated,[10]; cumulative excretion in feces,≤ 264 h
same,time within which the majority of urinary radioactivity was eliminated,[10]; cumulative excretion in urine,≤ 192 h
same,"radioactivity recovered in feces, mean ± SD",[10]; within 18 days after dosing,Approximately 94%
same,"radioactivity recovered in feces, range",[10]; within 18 days after dosing,89.4–97.6%
same,"radioactivity recovered in urine, mean",[10]; within 18 days after dosing,≤ 1%
same,"radioactivity recovered in urine, range",[10]; within 18 days after dosing,0.56–1.63%
same,"radioactivity recovered in feces, mean ± SD",[10]; [13],94.1% and 94.1 ± 2.7%
same,"radioactivity recovered in urine, mean",[10]; [13],< 1%
same,"14C-vemurafenib-related material recovered from urine and feces, range","[10]; within 18 days after dosing, seven patients",91.0–98.3%
